Data from ChEMBL document CHEMBL4513216, “Probing the Open Global Health Chemical Diversity Library for Multistage-Active Starting Points for Next-Generation Antimalarials” (ACS Infect Dis, 2020).

Experiment: Toxicity liver stage against HepG2, at 10uM
Assay type: cell-based
Design: test concentration 10 uM, cell line HepG2-A16-CD81EGFP
Settings: human, HepG2-A16-CD81EGFP cells; read-out: INHIBITION
Summary of the method: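 Uninfected HepG2-A16-CD81EGFP cells, 3 × 10^3 per well, 1536-well, plated on prespotted compound at 10 μM final, parasite-free screening media added to match infected plates; puromycin 10 μM positive, DMSO 0.5% negative; run in parallel with 48 h PbLuc assay at 37 °C, 5% CO2; viability by CellTiter-Glo luminescence, normalized to controls.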

| Structure (SMILES) | cytotoxicity at 10 µM [%] |
| --- | --- |
| O=C(NCC(F)(F)C(F)F)c1ccncc1 | 10.3 |
| O=C(C1CC=CC1)N1CC[C@@H]2O[C@H](COCC3CCOCC3)CC[C@@H]21 | -0.0499 |
| O=C(c1ccc[nH]1)N1CCC2(CC1)COCCN(c1nccs1)C2 | 12.8 |
| COCC1CN(Cc2c(C)noc2C)Cc2cn(C)nc21 (stereo unspecified) | 13.2 |
| O=c1[nH]c2nc(N3CCCCCC3)ncc2c(=O)n1-c1cccc(F)c1 | 6.39 |
| O=C(c1ccccn1)N1CCN(c2ccc(-c3cccnc3)nn2)CC1 | 2.84 |
| CCOc1ccc(NC(C)=O)cc1S(=O)(=O)Nc1nnc(C)s1 | -17.6 |
| Cn1nc(C(=O)NCc2ccc(F)cc2)c2c1CCS(=O)(=O)C2 | 8.02 |
| Cc1nn(C(C)C)c2cnn(CC(=O)N3CCN(C)CC3)c12 | 9.51 |
| CCn1nc(C)c2ncnc(NCCN3CCOCC3)c21 | 8.93 |
| CCC1CNCc2cc3c(C)ccc(C)c3nc2O1 (stereo unspecified) | -4.22 |
| O=S(=O)(c1ccccc1Cl)N1CCCC(c2ncc[nH]2)C1 (stereo unspecified) | 5.48 |
| Cc1noc(C)c1CS(=O)(=O)Cc1nc(C2CC2)no1 | 3.37 |
| CC1(C)CN(Cc2ccncc2)CCS1(=O)=O | -4.95 |
| CC(C)CC(=O)NCC(O)c1c(F)cccc1F (stereo unspecified) | -2.24 |
| Nc1nccnc1C(=O)NC1CCCN(Cc2c(F)cccc2F)C1 (stereo unspecified) | -2.14 |
| CN(CCCNC(=O)c1ccc(C#N)cc1)CC(F)(F)F | 5.12 |
| COC(=O)C1CN(Cc2nc(C(C)(C)C)cs2)C[C@@H](C)O1 (stereo partly specified) | -8.22 |
| CC(=O)c1c(F)cccc1NC1CCN(C(=O)CC(C)C)CC1 | 22.6 |
| O=C(C1CC(=O)N(c2ccccc2Br)C1)N1CCCCCC1 (stereo unspecified) | 8.52 |
| COc1ccc(NC(C)C(=O)N2CCN(c3ccccc3)CC2)cn1 (stereo unspecified) | 9.75 |
| Cc1nc(C(C)(C)NC(=O)Nc2ccncc2)no1 | 9.32 |
| Cc1n[nH]c(C2CN(CC(=O)NCCc3ccccc3)CCO2)n1 (stereo unspecified) | 10.2 |

| Structure (SMILES) | cytotoxicity at 10 µM [%] |
| --- | --- |
| Cc1c(CC(=O)N2CCN(C(C)C)CC2)nnn1-c1ccccc1 | -3.64 |
| COCCc1noc(CN2CCCC2c2noc(C(C)C)n2)n1 (stereo unspecified) | -11.5 |
| Fc1ccc(CN2CCCCC2Cn2cncn2)c2ncccc12 (stereo unspecified) | 6.95 |
| Cc1nc(C)c(C(=O)N2CCCC(n3ccnc3C)C2)s1 (stereo unspecified) | -5.19 |
| Cc1ccc(C(=O)N(C)Cc2cc(Br)cs2)cn1 | 9.06 |
| CS(=O)(=O)c1ccc(C(=O)N2CCCC(n3cncn3)C2)o1 (stereo unspecified) | 7.85 |
| CN(CC(=O)Nc1cccc(F)c1)Cc1nc(N)nc(N(C)C)n1 | -6.13 |
| CSCC(C)(O)CNc1cccc(F)c1C(C)=O (stereo unspecified) | 2.19 |
| COc1ccc(CN2CCN(C(C)=O)CC2)cc1SC(F)(F)F | 7.31 |
| CC(C)(C)CC(=O)NCC(=O)Nc1ccn(Cc2cccnc2)n1 | 15.4 |
| CCN(Cc1ccc(F)cc1Cl)C1CCS(=O)(=O)C1 (stereo unspecified) | 14.9 |
| O=C(NCCC1CC1)NCc1cccc(-n2ccnc2)c1 | 19.7 |
| CS(=O)(=O)NCCCNC(=O)c1cccnc1O | -17.7 |
| CCCNC(=O)CCNC(=O)Cc1nc(-c2ccco2)oc1C | 23.7 |
| CCOC(C)c1nc(CN2CCN(c3nccc(C)n3)CC2)cs1 (stereo unspecified) | -8.89 |
| O=C(NC1CCCC1)NC1CCC(C(=O)N2CCSCC2)CC1 (stereo unspecified) | 3.58 |
| COCCc1noc(CNC2CCCN(c3cccnn3)C2)n1 (stereo unspecified) | -13.7 |
| CS(=O)(=O)c1ccc(OCCNCc2cccc(F)c2)cc1 | -9.06 |
| O=C(C1CCOC1)N1CC2(CCN(c3ccccc3)C2)C1 (stereo unspecified) | 9.88 |
| CC(=O)N1CCO[C@@H]2CN(S(=O)(=O)c3cccs3)CC[C@@H]2C1 | 7.66 |
| Cn1ccc(C(=O)NC2CCC23CCN(C(=O)C2CCOCC2)CC3)c1 (stereo unspecified) | -81.4 |
| Cn1ccc(C(=O)NC2CCC23CCN(C(=O)c2cnccn2)CC3)c1 (stereo unspecified) | -71.4 |
| CN1CCN(Cc2cccnc2)Cc2cccnc21 | -76.9 |

| Structure (SMILES) | cytotoxicity at 10 µM [%] |
| --- | --- |
| CC(C)Nc1ncnc2c1CCN(C(=O)Cc1cccs1)CC2 | -80.9 |
| Cc1cc(C(=O)N2CCCC(O)(CN3CCCC3)C2)ccc1Cl (stereo unspecified) | 1.6 |
| NCCc1nc(N(Cc2cncs2)C2CC2)c2ccccc2n1 | -7.15 |
| Cc1ccc(CN(C)Cc2cc(C3CC3)[nH]n2)c(O)n1 | 4.11 |
| Cc1n[nH]c(C)c1CNc1nc(-c2ccco2)nc2c1CCNCC2 | -3.43 |
| O=C(CCN1CCCCO1)NCCSc1cnn[nH]1 | 0.956 |
| CC(=O)N[C@@H](CC(C)C)C(=O)N1CCC(n2cc(C(C)(C)N)nn2)CC1 | -11.7 |
| Cc1nc(C(=O)N2CCC(c3nccn3Cc3ccncc3)CC2)cs1 | -2.85 |
| C=C(C)COc1ccccc1CNCCc1c[nH]cn1 | -2.21 |
| COc1cccc(Cn2ncc(N(C)CCc3ccccc3)cc2=O)c1 | 2.93 |
| Cc1cccnc1CN1CCN(C(=O)CCn2ccccc2=O)CC1 | 3.34 |
| Cc1nc(CC(C)C)cc(C(=O)N2C[C@@H](N(C)C)[C@H](C(C)C)C2)n1 | 9.26 |
| Cc1cnccc1N1CCN(C(=O)CCCN2CCCCC2)CC1 | 0.0879 |
| CCCc1cc(C(=O)N2C[C@H]3CCC[C@@]3(CO)C2)[nH]n1 | 10.4 |
| Cc1cc(C[C@@H]2COC[C@@H]2NC(=O)CN2CCOC2=O)on1 | -0.6 |
| CCn1c(N)nc2cc(C(=O)NCCc3sccc3C)cnc21 | -23.3 |
| Cc1ccccc1N1CCCN(C(=O)CCCS(N)(=O)=O)CC1 | -16 |
| COc1ccccc1Oc1ncccc1CNC(=O)C(C)N1CCCC1 (stereo unspecified) | -5.39 |
| Cc1cc(CC(=O)N2CCCC2c2nc(C(C)C)no2)on1 (stereo unspecified) | -25.9 |
| Cc1cc(C)n(C(=O)Cn2nc(C)c(I)c2C)n1 | -6.52 |
| CCn1cc(N)c(-c2nnc3n2CCCC3)n1 | -8.72 |
| Cn1cc(-c2cc(C(F)(F)F)n(CCCN)n2)cn1 | -6.11 |
| CO[C@H]1CN(C(=O)c2ccc3oc(C)cc3c2)CC[C@@]12CCCO2 | 0.153 |

| Structure (SMILES) | cytotoxicity at 10 µM [%] |
| --- | --- |
| NC(=O)C1CCN(C(=O)NCCNc2ccccn2)CC1 | -12.8 |
| CC1CN(CC(=O)Nc2ccncc2)CCN1c1nccs1 (stereo unspecified) | 29.5 |
| Cc1cccc2c1CCN(c1cc(N3CCCC3CO)ncn1)C2 (stereo unspecified) | -3.44 |
| Cc1cnn(CC2CN(Cc3cccc(C(=O)N(C)C)c3)CCO2)c1 (stereo unspecified) | -1.73 |
| COc1cc(CCC(=O)NCC2CCCN2C)ccc1OCC(F)(F)F (stereo unspecified) | -5.99 |
| O=C(CCNCC(F)(F)F)N1CCC(Nc2cccnn2)CC1 | -1.5 |
| CSc1nccn1-c1cccc(C(=O)NCC2CC2)c1 | -10.6 |
| COCCN1CCC(NC(=O)C2(c3cc(C)cc(C)c3)CC2)CC1 | -4.37 |
| CC(C)c1nc2c(n1C)CCN(Cc1nc(-c3cccs3)no1)C2 | -10.1 |
| CCC1c2ccsc2CCN1C(=O)NCc1cc[nH]n1 (stereo unspecified) | -8.88 |
| Cc1nc(C)n(CC2CCCN(CC(=O)Nc3c(C)n[nH]c3C)C2)n1 (stereo unspecified) | 0.813 |
| Cc1n[nH]c(C)c1NC(=O)CN1CCCC(CNC(=O)C(C)(C)C)C1 (stereo unspecified) | -4.64 |
| CN1CCOC(CNCc2cccc(OCC(F)(F)F)c2)C1 (stereo unspecified) | -6.44 |
| Cn1cc(C(=O)NC2CCN(C(=O)NCCSC(F)(F)F)CC2)cn1 | 2.36 |
| CCc1nc(CN(Cc2cccs2)CC2CCCO2)no1 (stereo unspecified) | 2.26 |
| O=C(Cc1c[nH]c2ccccc12)N1CCC(Nc2cccnn2)CC1 | -5.08 |
| Cc1cc(C(=O)NCC(C)N2CCc3ccccc32)no1 (stereo unspecified) | -8.8 |
| O=C(c1cccnc1N1CCOCC1)N1CCCC1Cn1cccn1 (stereo unspecified) | -2.53 |
| O=C1CCCN1Cc1ncn2c1CN(Cc1cccs1)CCC2 | -84.1 |
| Cn1ccnc1CN1CCC2(CCCN2c2ncccn2)CC1 | 7.55 |
| c1cnc(N2CCO[C@H]3[C@H](OCC4CCOCC4)CC[C@@H]32)nc1 | 4.55 |
| COc1cc(N2CCC3(CCCN3Cc3ccn(C)n3)CC2)ncn1 | 4.89 |
| Cc1noc(C)c1CN1CC[C@@H]2O[C@H](COCC(C)C)CC[C@@H]21 | 8.28 |

| Structure (SMILES) | cytotoxicity at 10 µM [%] |
| --- | --- |
| c1nc2c(c(C3CC3)n1)CCN(Cc1ccc3c(c1)OCO3)CC2 | -17.1 |
| Brc1ccc(CNCc2nnc3n2CCCCC3)s1 | -0.254 |
| Cc1nc(CN2CCN(Cc3ccoc3)Cc3cccnc32)cs1 | -5.25 |
| c1cnc(NC[C@@H]2CCC[C@@H]3CN(Cc4cccnc4)C[C@@H]32)nc1 | -14.3 |
| CC(C)NC(=O)N1CCc2ncc(CN3CCOCC3)n2CC1 | 6.28 |
| c1cncc(COCc2nnc3n2CCN(Cc2ccsc2)C3)c1 | -21.6 |
| Cc1noc(C)c1CN1CCn2c(CN3CCN(C)CC3)cnc2C1 | 8.98 |
| Fc1ccc(CN2CCC3(CCN(Cc4nccs4)CC3)C2)cc1 | 5.04 |
| CC(C)NC(=O)CC1COC2(CCN(Cc3ccccc3)CC2)C1 (stereo unspecified) | 6.38 |
| Cc1ccc(N2CC[C@H]3O[C@@H](C(=O)NCc4ccco4)CC[C@H]32)nn1 | 2.03 |
| COCCN1CCCn2cnc(CN(C)C(C)C)c2C1 | 6.53 |
| O=C(NCc1cccnc1)[C@@H]1C[C@H]2[C@H](CCN2c2ncc(F)cn2)O1 | -85.3 |
| N#Cc1cccc(CN2CC[C@@H]3[C@@H]2CC(=O)N3CCN2CCCC2)c1 | -84.4 |
| c1cnc(N2CCC3(CCN(Cc4ccncc4)CC3)CC2)nc1 | -1.85 |
| O=C1NC2(CCN(CCO)CC2)CC1c1ccccc1 (stereo unspecified) | -3.83 |
| O=C(Cc1cccs1)N1CCC2(CC1)COCCN2CC1CC1 | 4.98 |
| CCCn1nccc1NC(=O)CN1CCOC(Cn2cc(C)cn2)C1 (stereo unspecified) | 1.88 |
| CS(=O)(=O)N1C[C@H]2CC[C@@H](C1)N(C(=O)Cn1nc3ccccc3n1)C2 | 10.8 |
| CN(C)C(=O)N1C[C@H]2CC[C@@H](C1)N(Cc1ccc3nsnc3c1)C2 | -6.69 |
